Measurements published in ChEMBL document CHEMBL3627613, “4-Aminoquinoline derivatives as novel Mycobacterium tuberculosis GyrB inhibitors: Structural optimization, synthesis and biological evaluation” (Eur J Med Chem, 2015).
Values after ≈ are worked out from the molar mass of the structure shown.

Experiments:
[1] = Cytotoxicity against mouse RAW264.7 cells assessed as inhibition of cell viability at 50 uM incubated for 48 hrs at 37 degC by MTT assay relative to control; format: cell-based; settings: read-out: INH
In short: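 RAW 264.7 mouse macrophages, 5×10^5 cells per well, exposed to compound for 48 h at 37 °C under 5% CO2. MTT added 4 h before the end. Formazan dissolved in DMSO and absorbance read at 560 nm against blank. Triplicates, run twice.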

[2] = biological target: DNA gyrase subunit A/DNA gyrase subunit B (Mycobacterium tuberculosis (strain ATCC 25618 / H37Rv), UniProt P9WG45+P9WG47); test: Inhibition of DNA gyrase GyrA/GyrB in Mycobacterium tuberculosis incubated for 30 mins assessed as reduction in supercoiling of relaxed relaxed pBR322 DNA by ethidium bromide staining based agarose gel electrophoresis method
Sequence of DNA gyrase subunit A/DNA gyrase subunit B (P9WG45 whole entry): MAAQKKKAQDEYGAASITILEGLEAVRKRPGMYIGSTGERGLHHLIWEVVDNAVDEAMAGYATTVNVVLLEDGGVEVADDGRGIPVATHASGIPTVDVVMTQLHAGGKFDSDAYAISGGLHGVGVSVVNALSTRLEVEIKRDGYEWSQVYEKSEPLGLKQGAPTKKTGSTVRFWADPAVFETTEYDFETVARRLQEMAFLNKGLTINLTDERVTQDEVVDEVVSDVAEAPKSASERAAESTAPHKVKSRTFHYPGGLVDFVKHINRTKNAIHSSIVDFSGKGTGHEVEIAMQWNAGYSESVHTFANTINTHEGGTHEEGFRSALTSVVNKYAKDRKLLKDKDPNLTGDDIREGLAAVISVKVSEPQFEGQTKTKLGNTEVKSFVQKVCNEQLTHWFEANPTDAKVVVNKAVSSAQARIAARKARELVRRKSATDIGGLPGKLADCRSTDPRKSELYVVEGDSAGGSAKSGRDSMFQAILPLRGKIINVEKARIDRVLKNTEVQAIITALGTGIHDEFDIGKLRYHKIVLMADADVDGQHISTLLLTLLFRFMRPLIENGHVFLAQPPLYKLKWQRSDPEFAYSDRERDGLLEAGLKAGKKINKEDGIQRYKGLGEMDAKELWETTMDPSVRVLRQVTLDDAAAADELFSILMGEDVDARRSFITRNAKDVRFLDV
Sequence of DNA gyrase subunit A/DNA gyrase subunit B (P9WG47 whole entry): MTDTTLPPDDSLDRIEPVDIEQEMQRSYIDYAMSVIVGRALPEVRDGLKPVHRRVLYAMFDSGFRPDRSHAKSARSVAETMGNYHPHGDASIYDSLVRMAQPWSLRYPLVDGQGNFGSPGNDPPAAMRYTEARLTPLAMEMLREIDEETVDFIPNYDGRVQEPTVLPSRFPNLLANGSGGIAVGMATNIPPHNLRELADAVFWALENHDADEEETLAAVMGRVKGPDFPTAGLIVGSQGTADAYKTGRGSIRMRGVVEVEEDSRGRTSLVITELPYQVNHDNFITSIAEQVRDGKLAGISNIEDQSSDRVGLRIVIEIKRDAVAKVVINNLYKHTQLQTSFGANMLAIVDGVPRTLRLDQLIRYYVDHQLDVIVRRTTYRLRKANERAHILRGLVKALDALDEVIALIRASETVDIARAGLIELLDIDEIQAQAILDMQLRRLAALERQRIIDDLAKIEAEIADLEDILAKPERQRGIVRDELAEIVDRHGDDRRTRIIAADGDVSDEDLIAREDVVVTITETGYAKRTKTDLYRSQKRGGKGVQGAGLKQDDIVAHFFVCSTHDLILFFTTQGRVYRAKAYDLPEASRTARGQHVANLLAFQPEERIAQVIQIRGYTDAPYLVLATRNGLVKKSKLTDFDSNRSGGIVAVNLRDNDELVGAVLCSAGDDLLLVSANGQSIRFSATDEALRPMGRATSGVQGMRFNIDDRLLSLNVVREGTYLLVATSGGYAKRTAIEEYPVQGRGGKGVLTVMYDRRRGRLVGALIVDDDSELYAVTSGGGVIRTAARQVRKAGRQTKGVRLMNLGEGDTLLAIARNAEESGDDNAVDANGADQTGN

[3] = biological target: DNA gyrase subunit B (Mycobacterium smegmatis, UniProt P0C559); test: Inhibition of Mycobacterium smegmatis DNA gyrase B expressed in Escherichia coli BL21 (DE3) pLysS cells assessed as reduction in ATPase activity incubated for 100 mins by inorganic phosphate detection assay; set-up: species or system Mycolicibacterium smegmatis
Sequence of DNA gyrase subunit B (P0C559 whole entry): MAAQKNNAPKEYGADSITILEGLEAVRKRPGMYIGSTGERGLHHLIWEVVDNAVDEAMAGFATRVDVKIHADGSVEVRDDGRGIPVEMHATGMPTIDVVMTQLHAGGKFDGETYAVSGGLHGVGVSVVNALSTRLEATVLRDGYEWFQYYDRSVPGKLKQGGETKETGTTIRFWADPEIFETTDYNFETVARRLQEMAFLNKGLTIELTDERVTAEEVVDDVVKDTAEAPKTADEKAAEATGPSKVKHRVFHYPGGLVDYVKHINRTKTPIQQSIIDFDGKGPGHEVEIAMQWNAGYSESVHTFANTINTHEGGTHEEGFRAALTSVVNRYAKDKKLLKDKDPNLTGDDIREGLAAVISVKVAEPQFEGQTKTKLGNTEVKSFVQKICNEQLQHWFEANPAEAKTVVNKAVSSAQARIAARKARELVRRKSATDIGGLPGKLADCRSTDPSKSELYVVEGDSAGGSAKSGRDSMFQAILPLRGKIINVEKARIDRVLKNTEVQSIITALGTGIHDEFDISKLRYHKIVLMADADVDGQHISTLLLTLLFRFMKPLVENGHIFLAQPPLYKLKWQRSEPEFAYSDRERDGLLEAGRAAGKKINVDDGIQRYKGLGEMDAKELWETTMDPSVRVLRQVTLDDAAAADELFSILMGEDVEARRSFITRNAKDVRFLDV

[4] = system: Mycobacterium tuberculosis; test: Antimycobacterial activity against Mycobacterium tuberculosis H37Rv assessed as growth inhibition incubated for 7 days by microplate alamar blue assay; format: functional; settings: 168 h
In short: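 M. tuberculosis H37Rv inoculum from fresh LJ medium, resuspended in 7H9 broth (0.1% casitone, 0.5% glycerol, OADC), set to McFarland No. 1 and diluted 1:20. Two-fold serial compound dilutions in 7H9-S, with growth and sterile controls. Incubated 7 days at 37 °C, then alamar blue overnight. MIC is the lowest concentration preventing the blue-to-pink colour change.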

SMILES | cytotoxicity at 48 h, 50 µM [1] [%] | IC50 [2] [µM] | IC50 [3] [µM] | MIC [4] [µM]
NNC(=O)c1cnc2ccc(C(F)(F)F)cc2c1Nc1ccc(NCCCN2CCOCC2)cc1 | 7.94 | 19.9 | 47.2 | 25.6 (≈ 12.5 µg/mL)
CCN1CCN(CCCOc2ccc(Nc3c(C(=O)NN)cnc4ccc(C(F)(F)F)cc34)cc2)CC1 | 20.1 | 9.33 | 11.9 | 11.5 (≈ 5.95 µg/mL)
CCOC(=O)c1cnc2ccc(C(F)(F)F)cc2c1Nc1ccc(OCCCN2CCOCC2)cc1 | 20.2 | 16.4 | 38.8 | 43.1 (≈ 21.7 µg/mL)
O=C(O)c1cnc2ccc(C(F)(F)F)cc2c1Nc1ccc(NCCCN2CCOCC2)cc1 | 19.1 | 3.77 | 7.89 | 6.59 (≈ 3.13 µg/mL)
COc1ccc2ncc(C(=O)O)c(Nc3ccc(NCCCN4CCOCC4)cc3)c2c1 | 16.1 | 12.6 | 38.9 | 28.6 (≈ 12.5 µg/mL)
CCOC(=O)c1cnc2ccc(OC)cc2c1Nc1ccc(OCCCN2CCOCC2)cc1 | 21.2 | 13.3 | 14.9 | 13.3 (≈ 6.22 µg/mL)
CCOC(=O)c1cnc2ccccc2c1Nc1ccc(NCCCN2CCOCC2)cc1 | 1.82 | 8.73 | 17.9 | 14.4 (≈ 6.25 µg/mL)
CCN1CCN(CCCOc2ccc(Nc3c(C(=O)O)cnc4ccccc34)cc2)CC1 | 13.4 | 10.2 | 21.7 | 27.2 (≈ 11.8 µg/mL)
O=C(O)c1cnc2ccccc2c1Nc1ccc(NCCCN2CCOCC2)cc1 | 0.55 | 5.56 | 11.3 | 7.69 (≈ 3.13 µg/mL)
CCN1CCN(CCCNc2ccc(Nc3c(C(=O)NN)cnc4ccc(F)cc34)cc2)CC1 | 6.11 | 0.82 | 1.15 | 3.3 (≈ 1.54 µg/mL)
CCOC(=O)c1cnc2ccc(OC)cc2c1Nc1ccc(OCCCN2CCN(CC)CC2)cc1 | 21.6 | 6.85 | 15.9 | 11.6 (≈ 5.7 µg/mL)
CCOC(=O)c1cnc2ccc(F)cc2c1Nc1ccc(NCCCN2CCOCC2)cc1 | 19.6 | 4.61 | 11.3 | 13.4 (≈ 6.09 µg/mL)
NNC(=O)c1ccncc1 [ISONIAZID] |  |  |  | 0.66 (≈ 0.0905 µg/mL)
O=C(O)c1cnc2ccc(F)cc2c1Nc1ccc(NCCCN2CCOCC2)cc1 | 13.1 | 4.44 | 15 | 29.5 (≈ 12.5 µg/mL)
COc1ccc2ncc(C(=O)NN)c(Nc3ccc(OCCCN4CCOCC4)cc3)c2c1 | 6.26 | 10.4 | 10.6 | 55.4 (≈ 25 µg/mL)
CCN1CCN(CCCNc2ccc(Nc3c(C(=O)O)cnc4ccc(OC)cc34)cc2)CC1 | 20.1 | 0.93 | 1.32 | 3.48 (≈ 1.61 µg/mL)
O=C(O)c1cnc2ccc(C(F)(F)F)cc2c1Nc1ccc(OCCCN2CCOCC2)cc1 | 22.6 | 14.3 | 27.8 | 13.2 (≈ 6.25 µg/mL)
CCN1CCN(CCCNc2ccc(Nc3c(C(=O)NN)cnc4ccc(OC)cc34)cc2)CC1 | 2.56 | 2.55 | 3.26 | 13.1 (≈ 6.25 µg/mL)
CCOC(=O)c1cnc2ccccc2c1Nc1ccc(NCCCN2CCN(CC)CC2)cc1 | 20.4 | 3.25 | 11.7 | 6.77 (≈ 3.13 µg/mL)
CCOC(=O)c1cnc2ccccc2c1Nc1ccc(OCCCN2CCOCC2)cc1 | 17.7 | 7.53 | 22.8 | 28.7 (≈ 12.5 µg/mL)
NNC(=O)c1cnc2ccccc2c1Nc1ccc(OCCCN2CCOCC2)cc1 | 44.6 | 0.72 | 0.97 | 2.4 (≈ 1.01 µg/mL)
CO[C@@H]1[C@@H](OC(N)=O)[C@@H](O)[C@H](Oc2ccc3c(O)c(NC(=O)c4ccc(O)c(CC=C(C)C)c4)c(=O)oc3c2C)OC1(C)C [NOVOBIOCIN] |  |  |  | > 200
O=C(O)c1cnc2ccccc2c1Nc1ccc(OCCCN2CCOCC2)cc1 | 11.3 | 21.8 | > 50 | 30.7 (≈ 12.5 µg/mL)
CCOC(=O)c1cnc2ccc(C(F)(F)F)cc2c1Nc1ccc(NCCCN2CCOCC2)cc1 | 20.2 | 3.12 | 6.62 | 49.8 (≈ 25 µg/mL)
NNC(=O)c1cnc2ccc(F)cc2c1Nc1ccc(NCCCN2CCOCC2)cc1 | 29.1 | 10.6 | 18.7 | 23.6 (≈ 10.3 µg/mL)

SMILES | cytotoxicity at 48 h, 50 µM [1] [%] | IC50 [2] [µM] | IC50 [3] [µM] | MIC [4] [µM]
CCOC(=O)c1cnc2ccc(C(F)(F)F)cc2c1Nc1ccc(OCCCN2CCN(CC)CC2)cc1 | 27.3 | 0.69 | 0.97 | 2.94 (≈ 1.56 µg/mL)
CCOC(=O)c1cnc2ccc(F)cc2c1Nc1ccc(OCCCN2CCN(CC)CC2)cc1 | 21.6 | 11.8 | 23.6 | 3.25 (≈ 1.56 µg/mL)
O=C(O)c1cnc2ccc(F)cc2c1Nc1ccc(OCCCN2CCOCC2)cc1 | 10.8 | 16.9 | 31.3 | 14.7 (≈ 6.25 µg/mL)
CCN1CCN(CCCOc2ccc(Nc3c(C(=O)O)cnc4ccc(F)cc34)cc2)CC1 | 24.2 | 5.96 | 6.82 | 6.91 (≈ 3.13 µg/mL)
CCN1CCN(CCCNc2ccc(Nc3c(C(=O)NN)cnc4ccc(C(F)(F)F)cc34)cc2)CC1 | 1.59 | 11 | 26.3 | 30 (≈ 15.5 µg/mL)
CCN1CCN(CCCOc2ccc(Nc3c(C(=O)NN)cnc4ccc(F)cc34)cc2)CC1 | 11.9 | 2.96 | 2.92 | 3.34 (≈ 1.56 µg/mL)
NNC(=O)c1cnc2ccccc2c1Nc1ccc(NCCCN2CCOCC2)cc1 | 6.48 | 22.9 | > 50 | 44.9 (≈ 18.9 µg/mL)
CCN1CCN(CCCNc2ccc(Nc3c(C(=O)NN)cnc4ccccc34)cc2)CC1 | 3.36 | 9.42 | 10.8 | 13.5 (≈ 6.04 µg/mL)
CCOC(=O)c1cnc2ccccc2c1Nc1ccc(OCCCN2CCN(CC)CC2)cc1 | 21.4 | 23.9 | > 50 | 13.5 (≈ 6.25 µg/mL)
CCN1CCN(CCCOc2ccc(Nc3c(C(=O)NN)cnc4ccc(OC)cc34)cc2)CC1 | 2.72 | 5.89 | 12.6 | 11.6 (≈ 5.57 µg/mL)
CO[C@H]1/C=C/O[C@@]2(C)Oc3c(C)c(O)c4c(O)c(c(/C=N/N5CCN(C)CC5)c(O)c4c3C2=O)NC(=O)/C(C)=C\C=C\[C@H](C)[C@H](O)[C@@H](C)[C@@H](O)[C@@H](C)[C@H](OC(C)=O)[C@@H]1C [RIFAMPIN] |  |  |  | 0.23 (≈ 0.189 µg/mL)
CCOC(=O)c1cnc2ccc(C(F)(F)F)cc2c1Nc1ccc(NCCCN2CCN(CC)CC2)cc1 | 20.1 | 3.77 | 8.82 | 1.47 (≈ 0.779 µg/mL)
CCOC(=O)c1cnc2ccc(F)cc2c1Nc1ccc(NCCCN2CCN(CC)CC2)cc1 | 20.2 | 7.99 | 16.9 | 13 (≈ 6.25 µg/mL)
NNC(=O)c1cnc2ccc(F)cc2c1Nc1ccc(OCCCN2CCOCC2)cc1 | 13.7 | 21.4 | 20.9 | 28.4 (≈ 12.5 µg/mL)
COc1ccc2ncc(C(=O)O)c(Nc3ccc(OCCCN4CCOCC4)cc3)c2c1 | 11.4 | 12.9 | 20.6 | 57.1 (≈ 25 µg/mL)
CCN1CCN(CCCOc2ccc(Nc3c(C(=O)O)cnc4ccc(C(F)(F)F)cc34)cc2)CC1 | 13.4 | 3.54 | 7.91 | 19.8 (≈ 9.93 µg/mL)
CCOC(=O)c1cnc2ccc(F)cc2c1Nc1ccc(OCCCN2CCOCC2)cc1 | 44.1 | 7.63 | 16.9 | 21.7 (≈ 9.85 µg/mL)
COc1c(N2C[C@@H]3CCCN[C@@H]3C2)c(F)cc2c(=O)c(C(=O)O)cn(C3CC3)c12 [MOXIFLOXACIN] |  |  | > 50 | 1.26 (≈ 0.506 µg/mL)
CCOC(=O)c1cnc2ccc(OC)cc2c1Nc1ccc(NCCCN2CCOCC2)cc1 | 19.3 | 9.32 | 22.3 | 23.4 (≈ 10.9 µg/mL)
CCN1CCN(CCCOc2ccc(Nc3c(C(=O)NN)cnc4ccccc34)cc2)CC1 | 18.2 | 16.7 | 28.4 | 13.9 (≈ 6.25 µg/mL)
CCOC(=O)c1cnc2ccc(OC)cc2c1Nc1ccc(NCCCN2CCN(CC)CC2)cc1 | 21.4 | 8.52 | 9.55 | 25.4 (≈ 12.5 µg/mL)
COc1ccc2ncc(C(=O)NN)c(Nc3ccc(NCCCN4CCOCC4)cc3)c2c1 | 9.59 | 15.3 | 44.9 | 27.8 (≈ 12.5 µg/mL)
NNC(=O)c1cnc2ccc(C(F)(F)F)cc2c1Nc1ccc(OCCCN2CCOCC2)cc1 | 0.07 | 19.9 | 38.7 | 36.4 (≈ 17.8 µg/mL)
CCN1CCN(CCCNc2ccc(Nc3c(C(=O)O)cnc4ccccc34)cc2)CC1 | 32.3 | 5.88 | 11.3 | 11.8 (≈ 5.12 µg/mL)
